Laboratory results as given in ChEMBL document CHEMBL4480410, “Targeting the MKK7-JNK (Mitogen-Activated Protein Kinase Kinase 7-c-Jun N-Terminal Kinase) Pathway with Covalent Inhibitors” (J Med Chem, 2019).
In brackets after ≈: the same amount, converted by molar mass.

Assay: Kinetic solubility of the compound in Hepes buffer at pH 7.4 after 90 mins
Assay type: physicochemical
Settings: read-out: Kinetic_solubility
How it was run: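 Compound diluted from 10 mM DMSO stock to 500 µM final in 50 mM Hepes, pH 7.4, shaken 90 min at room temperature. Filtered through 0.2 µm PVDF, then OD scanned 250–500 nm in 10 nm steps. Solubility taken from AUC, normalized to a dilution in acetonitrile.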

- solubility kinetic at 1.5 h: 8 µM (≈ 3.66 µg/mL)
SMILES: C=CC(=O)N1CCC[C@@H](n2nc(-c3cn(-c4ccc(C(C)=O)cc4)nn3)c3c(N)ncnc32)C1
